# Reference: article PMC10333676 (Redox Biology, 2023)
# Tests used:
# [1] = target: T1, Mutant Magnetospirillum gryphiswaldense cereblon isoform 4 (MsCI4^WW/FF) (Magnetospirillum gryphiswaldense, UniProt A4TVL0, W36F/W59F); test: FRET-based competitive binding assay
# T1 sequence (A4TVL0 1-124 W36F/W59F): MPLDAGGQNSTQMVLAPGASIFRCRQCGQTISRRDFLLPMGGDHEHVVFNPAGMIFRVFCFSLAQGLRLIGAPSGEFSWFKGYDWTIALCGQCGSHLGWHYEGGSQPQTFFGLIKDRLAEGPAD
# Summary of the method: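 Competitive FRET binding used mutant cereblon isoform 4 (MsCI4WW/FF) with the reporter ligand MANT-uracil. Buffer was 20 mM Tris pH 7.5, 150 mM NaCl, 5 mM 2-mercaptoethanol, final DMSO ≤0.02%. Tryptophan was read at ex 295/em 350 nm and FRET emission at 440 nm. Ligands were titrated to reduce the FRET signal, with MANT-uracil autofluorescence as blank and thalidomide as positive control; triplicates.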
# KEAP1 [2] = target: KEAP1 (Homo sapiens, UniProt Q14145); test: KEAP1 degradation in HepG2 cells by western blotting; assay type: cell-based; settings: for reduction of KEAP1 level: HepG2, 1 μM, 6 h
# Summary of the method: (§1)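 CRBN-knockdown HepG2 clones were made with pGIPZ lentiviral shRNA (virus from transfected HEK293T, with 5 μg/mL polybrene) and GFP-FACS sorting. Lysates were western blotted and densitometry came from three independent experiments.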
# [3] = target: T1, Mutant Magnetospirillum gryphiswaldense cereblon isoform 4 (MsCI4^WW/FF); settings: read-out: published Kd of MANT-uracil to MsCI4^WW/FF; cited from earlier work
# AML12 cells [4] = test: APAP-induced loss of cell viability; assay type: cell-based, mouse; settings: AML12, APAP 15 mM, 24 h, MTT
# CRBN = CRBN (Homo sapiens, UniProt Q96SW2); test: CRBN protein level in HepG2 cells by western blotting; assay type: cell-based; settings: HepG2, 100 or 300 nM, 24 h
# Summary of the method: as §1
# [5] = tested on: HMOX1, NQO1, GCLC and GCLM (the target genes of NRF2); test: NRF2 target gene expression by qRT-PCR in HepG2 cells; assay type: cell-based, human; settings: HepG2, 100 nM
# Summary of the method: (§2)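 Cells got test compound 100 nM for indicated times. RNA was extracted with TRIzol, reverse-transcribed, and HMOX1, NQO1, GCLC and GCLM were quantified by qRT-PCR. Values were normalized to GAPDH and expressed as relative levels by ΔΔCt.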
# [6] = tested on: HMOX1, NQO1, GCLC and GCLM (the target genes of NRF2); test: NRF2 target gene expression by qRT-PCR in AML12 cells; assay type: cell-based, mouse; settings: AML12, 100 nM
# Summary of the method: as §2
# NRF2 [7] = test: Nuclear translocation of NRF2 in AML12 cells; assay type: cell-based, mouse
# Summary of the method: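 Nuclear fractionation: AML12 cells got test compound 300 nM for indicated times. Cells were pelleted (4000 G, 4 °C), extracted in nuclear buffer, frozen, then spun at 15,000 G for 20 min. Fractions were BCA-quantified and western blotted (GAPDH cytosolic, Lamin B nuclear loading controls), with densitometry from three independent experiments. Immunofluorescence: 100 or 300 nM for 3 h, 4% PFA, 0.1% Triton X-100, NRF2 stain, DAPI, confocal imaging.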
# [8] = tested on: primary mouse hepatocytes; test: APAP-induced ROS generation; assay type: cell-based; settings: 100 nM 6 h before APAP 20 mM
# Summary of the method: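 Primary hepatocytes came from 8–10-week male C57BL6/N mice by collagenase perfusion and were cultured in medium 199 with 10% FBS, 10 nM dexamethasone and 23 mM HEPES. The next day cells got test compound 100 nM for 6 h, then 50 μM DCF-DA (serum-free, 30 min, 37 °C), a wash and 20 mM APAP. Fluorescence (ex488/em525) was read every 20 min for 10 h; n = 4 per group.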
# KEAP1 [9] = target: T2, KEAP1 (Mus musculus, UniProt Q9Z2X8); test: KEAP1 degradation in primary mouse hepatocytes by western blotting; assay type: cell-based; settings: 1 to 1000 nM, 24 h
# Summary of the method: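 Primary hepatocytes from male C57BL6/N mice were collagenase-perfused and plated in medium 199 with 10% FBS, 10 nM dexamethasone and 23 mM HEPES. […] KEAP1 was read by western blot. DC50 and Dmax came from densitometry of three independent experiments.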
# [10] = In vivo pharmacokinetics in ICR mice; set-up: species or system mouse; settings: for AUC / AUC(0-t) / Cmax / MRT / half-life: male, ICR, mouse, plasma
# Summary of the method: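 Male ICR mice (7–8 weeks, 30–35 g) received test compound at 3 mg/kg IP or PO. Plasma concentration–time profiles were measured and PK parameters were derived by non-compartmental analysis.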
# C57BL/6 N male mice = test: Acetaminophen; assay type: in vivo, mouse
# AML12 cells [11] = test: APAP-induced ROS generation; assay type: cell-based, mouse; settings: AML12, APAP 5 mM, 4 h, 300 nM of SD2267
# Summary of the method: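 AML12 mouse hepatocytes (DMEM/F-12, 10% FBS, ITS-pyruvate, dexamethasone 40 ng/mL) were seeded and exposed the next day to 5 mM APAP with or without test compound. After 4 h, cells were loaded with 50 μM DCF-DA in serum-free medium for 30 min at 37 °C and washed. Fluorescence was read at ex488/em525.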
# KEAP1 [12] = target: T2, KEAP1; test: KEAP1 degradation in AML12 cells by western blotting; assay type: cell-based
# Summary of the method: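 AML12 cells got test compound for 24 h over a concentration series (DC50/Dmax) or 100 nM over a time course (DT50). Co-treatments: MG132 5 μM with 100 or 300 nM for 4 h; CQ 20 μM for 18 h, then 100 or 300 nM for 6 h; pomalidomide or TD-165 1 μM for 3 h, then 100 nM for 6 h. KEAP1 was read by western blot (RIPA, SDS-PAGE, PVDF, ECL) with densitometry from three independent experiments.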
# NRF2 [13] = test: Nuclear translocation of NRF2 in HepG2 cells; assay type: cell-based, human
# AML12 cells [14] = test: APAP-induced mitochondrial ROS; assay type: cell-based, mouse; settings: AML12, APAP 5 mM, 8 h
# Summary of the method: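 AML12 cells were exposed to 5 mM APAP with or without test compound for 8 h. They were then stained with 5 μM MitoSOX Red (mitochondrial ROS, red fluorescence) or 0.25 μg/mL JC-1 (green monomer fluorescence, rising as membrane potential falls). Intensities were read by flow cytometry; means ± SEMs, n = 3 per group.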
# [15] = SD2267 3 mg/kg IP 2 h after APAP 250 mg/kg IP, 6 h
# Sequence of KEAP1 (Homo sapiens, UniProt Q14145) (Q14145 whole entry): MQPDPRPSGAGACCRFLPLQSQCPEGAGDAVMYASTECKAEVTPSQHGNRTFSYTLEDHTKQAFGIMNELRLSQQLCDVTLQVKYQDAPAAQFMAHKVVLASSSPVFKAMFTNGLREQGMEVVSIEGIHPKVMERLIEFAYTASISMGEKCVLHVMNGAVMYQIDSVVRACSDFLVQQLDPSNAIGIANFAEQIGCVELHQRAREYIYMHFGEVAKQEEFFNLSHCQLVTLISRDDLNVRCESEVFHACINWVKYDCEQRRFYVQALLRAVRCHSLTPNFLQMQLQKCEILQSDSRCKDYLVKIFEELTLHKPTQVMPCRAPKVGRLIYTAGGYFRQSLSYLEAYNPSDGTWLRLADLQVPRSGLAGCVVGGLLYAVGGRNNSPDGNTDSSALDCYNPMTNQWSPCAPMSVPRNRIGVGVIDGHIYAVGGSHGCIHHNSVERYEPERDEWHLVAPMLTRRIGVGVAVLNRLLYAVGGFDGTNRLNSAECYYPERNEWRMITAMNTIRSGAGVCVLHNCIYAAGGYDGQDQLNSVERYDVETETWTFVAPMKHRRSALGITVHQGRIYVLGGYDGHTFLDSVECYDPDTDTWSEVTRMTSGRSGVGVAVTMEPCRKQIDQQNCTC
# T2 sequence (Q9Z2X8 whole entry, the tested form may be a part): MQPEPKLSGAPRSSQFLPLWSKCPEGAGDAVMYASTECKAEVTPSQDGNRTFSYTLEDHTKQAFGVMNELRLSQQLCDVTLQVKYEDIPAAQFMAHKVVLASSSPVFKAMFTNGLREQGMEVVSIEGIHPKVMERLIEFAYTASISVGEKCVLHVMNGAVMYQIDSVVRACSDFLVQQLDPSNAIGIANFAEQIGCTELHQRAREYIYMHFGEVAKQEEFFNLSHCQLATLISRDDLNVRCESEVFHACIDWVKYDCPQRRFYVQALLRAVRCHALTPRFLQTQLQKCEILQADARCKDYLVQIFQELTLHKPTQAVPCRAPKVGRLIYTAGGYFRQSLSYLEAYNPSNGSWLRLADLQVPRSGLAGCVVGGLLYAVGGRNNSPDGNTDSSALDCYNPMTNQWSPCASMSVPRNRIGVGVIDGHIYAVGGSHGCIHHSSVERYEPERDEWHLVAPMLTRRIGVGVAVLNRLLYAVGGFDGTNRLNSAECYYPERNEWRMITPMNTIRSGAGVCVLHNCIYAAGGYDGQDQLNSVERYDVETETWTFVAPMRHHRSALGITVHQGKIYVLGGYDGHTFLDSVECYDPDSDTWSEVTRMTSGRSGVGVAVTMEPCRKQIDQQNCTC
# Sequence of CRBN (Q96SW2 whole entry): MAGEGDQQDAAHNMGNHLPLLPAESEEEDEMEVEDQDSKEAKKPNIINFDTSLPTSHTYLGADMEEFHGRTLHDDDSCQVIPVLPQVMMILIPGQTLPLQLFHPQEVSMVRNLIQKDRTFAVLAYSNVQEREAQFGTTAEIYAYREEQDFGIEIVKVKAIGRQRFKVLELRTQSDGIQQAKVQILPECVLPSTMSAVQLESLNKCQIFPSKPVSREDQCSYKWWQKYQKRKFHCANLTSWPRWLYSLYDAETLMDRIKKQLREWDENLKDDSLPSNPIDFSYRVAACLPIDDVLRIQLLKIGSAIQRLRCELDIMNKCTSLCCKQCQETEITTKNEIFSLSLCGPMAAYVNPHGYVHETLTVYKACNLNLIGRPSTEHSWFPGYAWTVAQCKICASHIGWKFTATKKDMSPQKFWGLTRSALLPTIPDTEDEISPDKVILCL
compound,measurement,setting,value
Cc1ccc(C(CC(=O)O)c2cc(OCCCCCCCCNc3ccc4c(c3)C(=O)N(C3CCC(=O)NC3=O)C4=O)c3c(c2)nnn3C)cc1CN1C[C@@H](C)Oc2ccccc2S1(=O)=O (stereo partly drawn) [SD2268],Ki,[1],8150 ± 5710 nM
same,reduction of KEAP1 level,KEAP1 [2],7%
"CNc1ccccc1C(=O)NCCn1ccc(=O)[nH]c1=O [MANT-uracil, 1-(N-2-MANT-imidoethyl)-uracil]",Kd,[3],3300 nM
Cc1ccc(C(CC(=O)O)c2cc(OCCCCNc3cccc4c3C(=O)N(C3CCC(=O)NC3=O)C4=O)c3c(c2)nnn3C)cc1CN1C[C@@H](C)Oc2ccccc2S1(=O)=O (stereo partly drawn) [SD2269],Ki,[1],64.8 ± 13.2 nM
same,reduction of KEAP1 level,KEAP1 [2],no effect
Cc1ccc(C(CC(=O)O)c2cc(OCCCCCCCCNc3cccc4c3C(=O)N(C3CCC(=O)NC3=O)C4=O)c3c(c2)nnn3C)cc1CN1C[C@@H](C)Oc2ccccc2S1(=O)=O (stereo partly drawn) [SD2267],cell viability decreased by APAP,AML12 cells [4],significantly recovered
same,CRBN degradation,CRBN,not degraded
same,mRNA expression levels of NRF2 target genes,[5],significantly increased
same,Ki,[1],57.7 ± 17.5 nM
same,"mRNA expression levels of HMOX1, NQO1, GCLC and GCLM",[6],significantly increased
same,"Nuclear NRF2 (nuclear fractionation, western blotting)","NRF2 [7]; AML12, 300 nM, within 3 h",significantly upregulated
same,"amount and nuclear localization of NRF2 (immunofluorescence, confocal microscopy)","NRF2 [7]; AML12, 100 or 300 nM, 3 h",increased
same,APAP-induced ROS generation,[8],significantly reduced
same,KEAP1 degradation,KEAP1 [9],dose-dependently degraded
same,Tmax,"[10]; PO, 3 mg/kg, mice, n = 3, median with range",80 [60–120] min
same,AUC,"[10]; ip, 3 mg/kg",7800 ng·h/mL
same,AUC(0-t),"[10]; ip, 3 mg/kg",7720 ng·h/mL
same,Cmax,"[10]; ip, 3 mg/kg",1970 ± 870 ng/mL
same,MRT,"[10]; ip, 3 mg/kg",4.83 h
same,half-life,"[10]; ip, 3 mg/kg",3.67 ± 0.283 h
same,AUC,"[10]; po, 3 mg/kg",597 ng·h/mL
same,AUC(0-t),"[10]; po, 3 mg/kg",497 ng·h/mL
same,Cmax,"[10]; po, 3 mg/kg",172 ± 116 ng/mL
same,MRT,"[10]; po, 3 mg/kg",12.1 h
same,half-life,"[10]; po, 3 mg/kg",12.3 ± 1.7 h
same,oral bioavailability,[10]; oral parameters much lower than those of IP,low oral bioavailability
same,KEAP1 protein level in the liver compared to APAP,"C57BL/6 N male mice; 1 mg/kg IP, western blotting, p = 0.08",a trend towards a decrease
same,increase of liver protein level of NRF2 and HO-1 versus APAP-only group,C57BL/6 N male mice; 3 mg/kg IP,significantly greater
same,phosphorylation of JNK induced by APAP in liver,C57BL/6 N male mice; 3 mg/kg IP,significantly reduced
same,hepatic necrosis (HE staining),"C57BL/6 N male mice; 3 mg/kg, 2 h post-treatment after APAP 250 mg/kg",significantly reduced
same,liver GSH to GSSG ratio decreased by APAP,C57BL/6 N male mice; 1 or 3 mg/kg IP,significantly and dose-dependently recovered
same,number of TUNEL-positive cells,"C57BL/6 N male mice; APAP + 3 mg/kg of SD2267, 369 in APAP-treated mice, HPF x400",123 cells per HPF
same,decrease of APAP-induced serum ALT increase,C57BL/6 N male mice; [15],~1.9 fold
same,decrease of APAP-induced serum AST increase,C57BL/6 N male mice; [15],~2.2 fold
same,APAP-induced increase of DCF-DA fluorescence intensity,AML12 cells [11],significantly attenuated
same,Half-life (DT50) of KEAP1,"KEAP1 [2]; HepG2, 100 nM",2.6 h
same,reduction of KEAP1 level,KEAP1 [2],64%
same,Dmax at 0.3 µM,"KEAP1 [2]; HepG2, read-out: maximum degradation efficacy (Dmax)",82.3%
same,DC50,"KEAP1 [2]; read-out: half-maximal degradation concentration (DC50), HepG2, 24 h, 1 to 1000 nM",8.1 nM
same,KEAP1 levels in CRBN knockdown cells,"KEAP1 [2]; shCRBN #10 HepG2, 100 or 300 nM, 24 h",not affected
same,KEAP1 degradation in control cells,"KEAP1 [2]; shCon HepG2, 100 or 300 nM, 24 h",effectively degraded KEAP1
same,Half-life (DT50) of KEAP1,"KEAP1 [12]; AML12, 100 nM",2.2 h
same,KEAP1 degradation under autophagy inhibition by chloroquine,"KEAP1 [12]; AML12, CQ 20 μM 18 h prior to SD2267 100 or 300 nM 6 h",did not abolish
same,KEAP1 degradation in the presence of pomalidomide or TD-165,"KEAP1 [12]; AML12, POM 1 μM or TD-165 1 μM 3 h prior to SD2267 100 nM 6 h",attenuated
same,KEAP1 degradation in the presence of MG132,"KEAP1 [12]; AML12, SD2267 100 or 300 nM, MG132 5 μM, 4 h",could not degrade KEAP1
same,Dmax at 0.3 µM,"KEAP1 [12]; AML12, read-out: maximum degradation efficacy (Dmax)",76.5%
same,DC50,"KEAP1 [12]; read-out: half-maximal degradation concentration (DC50), AML12, 24 h, 1 to 1000 nM",16.8 nM
same,"Nuclear NRF2 (nuclear fractionation, western blotting)","NRF2 [13]; HepG2, 100 nM, within 3 h",significantly upregulated
same,"amount and nuclear localization of NRF2 (immunofluorescence, confocal microscopy)","NRF2 [13]; HepG2, 100 or 300 nM, 3 h",increased
same,APAP-induced increment of JC-1 green fluorescence intensity,AML12 cells [14],significantly reduced
same,MitoSOX Red fluorescence intensity versus APAP only,AML12 cells [14],significantly lower
